# Shown are actives, neighbours in structure and some others; about 2.3% of the full set was active somewhere.
# MsrA inhibitor: bovine MsrA enzyme inhibitors, primary screen, biochemical, absorbance, HTS; Methionine sulfoxide reductase A (Bos taurus); purified bovine MsrA, absorbance read-out; inhibition, % at 15.5 µM; 360,000 compounds, 0.75% hits; AID 651718, 2012;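 also: 0% = vehicle wells with enzyme and 100% = reference inhibitor wells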
# MC4R ag barr: MC4R agonists recruiting beta-arrestin, primary screen, cell-based, luminescence, agonist arm of biased-ligand search | U2OS MC4R beta-arrestin complementation; percent of melanotan II response, DMSO zero | Melanocortin receptor 4 (Homo sapiens), P32245 | activation, % at 8.9 µM | AID 540308, 2011 | 360,000 compounds, 0.98% hits;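 active = activation above a per-plate cutoff, the mean activation of sample wells on that plate plus 3 SD, cut at about 8% in these data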
# Target sequence (P32245 whole entry, looked up): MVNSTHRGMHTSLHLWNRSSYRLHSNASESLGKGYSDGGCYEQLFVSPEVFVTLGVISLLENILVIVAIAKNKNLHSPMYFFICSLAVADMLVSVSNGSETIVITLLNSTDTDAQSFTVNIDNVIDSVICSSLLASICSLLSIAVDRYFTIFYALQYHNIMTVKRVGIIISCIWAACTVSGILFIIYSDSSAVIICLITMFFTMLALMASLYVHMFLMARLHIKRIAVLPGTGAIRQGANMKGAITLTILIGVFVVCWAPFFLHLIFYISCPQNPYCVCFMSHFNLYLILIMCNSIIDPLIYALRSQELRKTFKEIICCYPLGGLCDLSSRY
# bovine MsrA act: bovine MsrA enzyme activators, primary screen, biochemical, absorbance, HTS; Methionine sulfoxide reductase A (Bos taurus); purified bovine MsrA, absorbance read-out; activation, % at 10.6 µM; 360,000 compounds, 0.3% hits; in the data active = activation above about 7.5%;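 also: 0% = vehicle and 100% = reference activator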
# MC4R antagonist: MC4R antagonists of cAMP signaling, primary screen, cell-based, TR-FRET, antagonist arm of biased-ligand search; Melanocortin receptor 4 (Homo sapiens), P32245; 360,000 compounds, 0.48% hits; inhibition, % at 6.5 µM; MC4R-expressing cells, MTII-stimulated cAMP, LANCE TR-FRET;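 active = inhibition above its plate's cutoff, the mean of tested wells on that plate plus 3 SD, cut at about 29% in these data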;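 also: 0% = Melanotan II alone and 100% = Melanotan II plus saturating MCL0020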
#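 system = U2OS cells with stable human MC4R expression | also added = Melanotan II challenge after compound preincubation | dosing = one concentration, 6.5 µM nominal | incubation = compound 30 min, challenge 1 h, detection 1 h | measured by = TR-FRET with Eu-cAMP and labeled anti-cAMP, 671 nm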
# MsrA inh confirm: bovine MsrA inhibitors, retest, confirmation, biochemical, absorbance, HTS; shares compounds with MsrA inhibitor; 2,300 compounds, 41% hits; AID 651822, 2012; purified bovine MsrA, absorbance read-out; inhibition, % at 15.5 µM;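 also: coupled to thioredoxin reductase with NADPH and selenocystamine and DMSO as substrate; 0% = vehicle only and 100% = full effect of reference inhibitor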
# Numbers without * were called inactive; / = no result given. Rule as the data show it, unless noted: active = inhibition above about 4.5%; inactive = the rest.
SMILES,MsrA inhibitor,MC4R ag barr,bovine MsrA act,MC4R antagonist,MsrA inh confirm
CCc1c(C(=O)Nc2cc(C)cc(C)c2)[nH]c(C)c1C(C)=O,0,1,2,2,/
CCN(CC(=O)N1CCN(c2ccccc2)CC1)S(=O)(=O)c1ccc(C)cc1,0,-1,-1,-2,/
O=C(CN1CCOCC1)Nc1ncc(Cc2ccccc2Cl)s1,1,-2,-3,5,/
Nc1nnc(CC(=O)N/N=C/c2ccc(-c3ccccc3)o2)s1,6.6*,1,-5,-10,7.9*
Cc1ccc(C2=NS(=O)(=O)N(C)C(C(=O)N3CCCCC3)=C2)cc1,5.0*,0,-3,-3,3
Cc1ccc(S(=O)(=O)N(C)CCCC(=O)Nc2ccc(F)cc2)cc1,0,1,-8,-2,/
O=C(CN1C(=O)S/C(=C\C=C\c2ccccc2)C1=O)Nc1ccc(C(=O)O)cc1,6.6*,2,-11,-7,4
CCOCC(=O)Nc1cccc(C(=O)OCC)c1,-1,0,-3,4,/
C=C(C)c1cccc(C(C)(C)NC(=O)N2CC(C)OC(C)C2)c1 (stereo unspecified),0,-1,-1,10,/
NS(=O)(=O)c1ccc(O)c(N2C(=O)c3cccc4c(C(=O)O)ccc(c34)C2=O)c1,5.0*,2,-1,15,4
CCn1c(CNC(=O)c2ccccc2Br)nnc1SCC(=O)NC1=NCCS1,6.5*,-2,-2,8,1
COc1cccc(-c2cc(C(=O)N/N=C/c3cccc(OC)c3OC)c3ccccc3n2)c1,1,-3,-2,1,/
O=[N+]([O-])c1ccc(N/N=C2\CC3CC=CC23)c([N+](=O)[O-])c1 (stereo unspecified),5.6*,0,-8,3,4
CC(NC(=O)COc1cccnc1[N+](=O)[O-])c1ccc(F)cc1 (stereo unspecified),1,0,0,19,/
Cc1ccc(S(=O)(=O)CCc2nnc(NC(=O)c3cnccn3)s2)cc1,0,0,-4,-8,/
Cc1sc(N)nc1-c1cccs1,1,-3,0,7,/
COc1cc(/C=N/NC2=NS(=O)(=O)c3ccccc32)cc(OC)c1OC,5.5*,0,-4,-4,4.6*
Cc1csc(NC(=O)c2cnccn2)n1,1,0,-5,-1,/
CCC1CN(C)C2Cc3c([nH]c4ccccc34)C(=O)CC1C2C(=O)OC (stereo unspecified),3,-2,-6,-3,/
Cc1c(C(=O)N(Cc2ccc(N(C)C)cc2)CC2CCCO2)oc2ccccc12 (stereo unspecified),1,-2,-1,2,/
CN(C)S(=O)(=O)c1ccc(C(=O)Nc2nnc(SCC(=O)NCC3CCCO3)s2)cc1 (stereo unspecified),4,1,-3,2,/
Cc1cc(C)n2nc(C(F)(F)F)c(-c3ccccc3)c2n1,4.8*,0,-1,14,0
CCOc1ccc(NS(=O)(=O)c2ccc3[nH]c(=O)c(=O)[nH]c3c2)cc1,1,1,-4,4,/
O=C(O)CNC(=O)/C(=C\c1ccc2c(c1)OCO2)NC(=O)c1ccc(Br)cc1,2,-1,-3,-2,/
O=C(O)COc1ccccc1/C=N/NC(=O)/C(=C\c1ccc2c(c1)OCO2)NC(=O)c1ccccc1,5.5*,1,-6,22,4
SMILES,MsrA inhibitor,MC4R ag barr,bovine MsrA act,MC4R antagonist,MsrA inh confirm
BrC(=C\c1ccccc1)/C=N/Nc1nc(N2CCOCC2)nc(N2CCOCC2)n1,5.3*,3,-13,-1,4.8*
CCN(CC)c1ccc(/C=N/Nc2nn[nH]n2)cc1,6.4*,1,-10,-20,4
S=c1[nH]nc(C2CCCCC2)n1/N=C/c1ccccc1Cl,15*,0,-2,-2,12*
N#CC1=C(N)Oc2c(O)cc3ccccc3c2C1c1ccsc1 (stereo unspecified),8.5*,3,-4,20,10*
COc1ccccc1C(=O)C1CCCN(C(=O)c2cccc(Cn3cccn3)c2)C1 (stereo unspecified),-1,0,0,0,/
CCOc1ccc2nc(SCC(=O)N(CC(C)C)c3c(N)n(Cc4ccccc4)c(=O)[nH]c3=O)[nH]c2c1,0,-3,-1,4,/
c1ccc(-n2nnnc2-n2cnc3ccccc32)cc1,9.9*,0,-1,-3,4.7*
CCOC(=O)Cc1csc(NC(=O)/C=C/c2ccc(Br)o2)n1,5.5*,1,-9,-1,4
COC(=O)c1ccc(NC(=O)c2nc(S(=O)(=O)Cc3cccc(C)c3)ncc2Cl)cc1,1,-6,-5,14,/
CC(=O)c1cccc(NC(=O)CN2C(=O)NC(C)(C)C2=O)c1,1,3,-2,9,/
Cc1c(NC(=O)C(C)OC(=O)CC2CC3CCC2C3)c(=O)n(-c2ccccc2)n1C (stereo unspecified),-1,-2,-1,3,/
Cc1c(OCC(=O)C(C)(C)C)ccc2c(-c3ccccc3)cc(=O)oc12,0,0,-4,-9,/
Cc1ccc2c(c1)sc1nc(=O)n(-c3ccccc3)c(=O)n12,-1,-1,-4,1,/
COc1ccc(/C=N/Nc2nc(N)cc(Cl)n2)cc1OC,5.8*,-2,-3,-4,3
COC(=O)c1ccc(-c2ccc(/C=N/NC(=O)Cc3nnc(N)s3)o2)cc1,4.8*,1,1,-14,4
Cn1c(SCC(=O)N2CCOCC2)nnc1-c1ccco1,0,0,0,20,/
O=C(c1ccco1)n1nc(-c2ccccc2)nc1SCc1ccccc1,-1,-2,-1,12,/
CCCCCC(=O)N/N=C/c1cc(Br)c(O)c(OC)c1,5.5*,0,-6,-1,3
CC(C)(C)c1ccc(C(=O)/C=C2\NC(=O)CS2)cc1,5.1*,2,-12,-4,4
Cc1ccc(C2=NS(=O)(=O)N(C)C(C(=O)NCc3ccccn3)=C2)cc1,5.2*,0,2,6,2
COc1ccc(NC(=O)CN(C)C(=O)/C=C/c2cn(-c3ccccc3)nc2-c2ccc(C)cc2)cc1,4.9*,-3,-4,1,3
COCCCNC(=O)CCc1nc(-c2ccccc2Cl)no1,1,-1,-2,2,/
Cc1ccc(/C=N/NC(=O)c2ccccn2)s1,4.9*,-2,-3,5,5.2*
CCC(=O)N1c2ccccc2NC2=C(C(=O)CCC2)C1c1cccnc1 (stereo unspecified),4.8*,0,-5,7,3
O=Cc1ccc2oc3nc4n(c(=O)c3c(=O)c2c1)CCCS4,6.6*,-2,-3,6,5
COCc1cc(C)nc(N/N=C/c2ccc(-c3ccc(Cl)cc3[N+](=O)[O-])o2)c1C#N,6.4*,1,-4,7,2
Cc1[nH]c2ccccc2c1/C=N\NC(=O)c1ccco1,6.6*,1,-10,-6,5.3*
CC(C)(C)OC(=O)CNC(=O)c1nc[nH]c1C(=O)NCc1ccc(CNC(=O)OC(C)(C)C)cc1,2,0,-3,3,/
COC(=O)c1ccc(-c2nc(CN3CCN(Cc4cccc(C)c4)CC3)c(C)o2)cc1,0,-1,-2,12,/
C#CCOC(=O)/C(=C/C=C/c1ccccc1)NC(=O)c1ccccc1,5.2*,-2,-6,11,3

# Source: PubChem BioAssay
